# Assay outcomes (PubChem BioAssay)
# Only a selection was taken, and hits are over-represented in it overall.
# A1 apoptosis 2 – A1 inhibitors via caspase activation, primary screen, cell-based, luminescence, HTS, two replicates | MEF A1-2A-BIM cells, caspase-Glo luminescence, 3 h; percent of clofoctol response, DMSO zero | caspase activation, % (no concentration beside the values) | 24,000 tested, under 10 active | AID 2465, 2010; in the data active = caspase activation above about 5.9%
#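 System: mouse embryonic fibroblasts co-expressing A1 and BIM (A1-2A-BIM), primed for A1 dependence; amount: 2500 cells/well; doses: 50 nL pinned compound; schedule: cells settled overnight, compound exposure 3 h at 37 °C, 5% CO2; detection: Caspase-Glo 3/7 luminescence, 1 h at room temperature; read-out: Caspase-3/7 activation, seen as rise in luminescence signal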
# INS-1E rescue – protection of INS-1E cells from cytokine death, primary screen, ATP luminescence, single point. INS-1E cytokine-induced death, 48 h; normalised: neutral wells 0, positive control 100. protection from cytokine-induced ATP loss, % at 10 µM. 0.1% of 20,000 active;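 active = mean replicate protection from cytokine-induced ATP loss at least 50% and at least 75% of replicates each reaching 50%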
#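 Assay system: INS-1E rat cells / Quantity: 8000 cells per well / Medium: RPMI without phenol red, 5% FBS / Probe or stimulus: three-cytokine cocktail (IFN-γ, TNF-α, IL-1β) / Dosing: one compound concentration, pin transfer / Timing: 48 h co-treatment, 10 min post-lysis read / Technique: CellTiter-Glo luminescence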
# T cruzi intra – inhibitors of intracellular Trypanosoma cruzi, primary screen, cell-based, plate reader, single point, set 2; intracellular Trypanosoma cruzi in host cells; activity score (inhibition), % at 5.01 µM; 4.9% of 22,000 active; in the data active = activity score above about 55%;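 also: parasites and compound incubated about four days before reading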
# Numbers stand for hits; – = inactive; ? = inconclusive; · = no result shown.
SMILES,A1 apoptosis 2,INS-1E rescue,T cruzi intra
C[C@@H]1CCCCO[C@@H](CN(C)C(=O)Nc2ccc(C(F)(F)F)cc2)[C@@H](C)CN([C@H](C)CO)C(=O)c2cc(NC(=O)CCC(F)(F)F)ccc2O1,·,–,–
O=C(N/N=C/c1ccc(O)cc1O)c1ccccc1O,–,–,67
C[C@H](CO)N1C[C@H](C)[C@H](CN(C)C(=O)c2ccccc2)OCCCC[C@H](C)Oc2ccc(NC(=O)NC3CCCCC3)cc2C1=O,–,·,·
C[C@H]1CCCCO[C@H](CN(C)C(=O)Nc2ccc(C(F)(F)F)cc2)[C@@H](C)CN([C@@H](C)CO)C(=O)c2cc(NC(=O)Nc3ccc(F)cc3)ccc2O1,–,·,·
Cc1noc(C)c1S(=O)(=O)N(C)C[C@H]1OCCCC[C@@H](C)Oc2ccc(NC(=O)Nc3ccc(F)cc3)cc2C(=O)N([C@@H](C)CO)C[C@@H]1C,–,·,·
CC(C)NC(=O)N(C)C[C@@H]1OCCCC[C@H](C)Oc2ccc(NC(=O)C3CCCCC3)cc2C(=O)N([C@H](C)CO)C[C@@H]1C,–,·,·
Cc1ccc(S(=O)(=O)N(C)C[C@@H]2Oc3ccc(NC(=O)Cc4ccccc4)cc3CC(=O)N([C@@H](C)CO)C[C@@H]2C)cc1,–,–,–
C[C@@H]1CN([C@H](C)CO)C(=O)c2cc(NS(=O)(=O)c3ccccc3)ccc2O[C@H]1CN(C)Cc1ccc(C(=O)Nc2ccccc2N)cc1,·,–,–
C[C@H](CO)N1C[C@H](C)[C@H](CN(C)CC2CC2)Oc2c(NC(=O)CCCCCC(=O)Nc3ccccc3N)cccc2C1=O,–,–,–
C[C@@H]1CN([C@H](C)CO)C(=O)Cc2cc(NS(=O)(=O)c3cccs3)ccc2O[C@H]1CN(C)Cc1ccc(-c2ccccc2)cc1,·,–,–
C[C@H](CO)N1C[C@H](C)[C@H](CN(C)S(=O)(=O)c2ccccc2)Oc2ccc(NS(=O)(=O)c3ccccc3)cc2CC1=O,–,–,–
COc1ccc(NC(=O)N(C)C[C@@H]2Oc3ccc(NC(=O)Cc4cn(C)c5ccccc45)cc3C(=O)N([C@H](C)CO)C[C@@H]2C)cc1,–,–,–
C[C@@H]1CCCCO[C@@H](CN(C)Cc2ccc(C(F)(F)F)cc2)[C@@H](C)CN([C@H](C)CO)C(=O)c2cc(NC(=O)Nc3ccc4c(c3)OCO4)ccc2O1,–,–,70
C[C@H]1CN([C@@H](C)CO)C(=O)c2cc(NC(=O)Nc3cccc4ccccc34)ccc2O[C@@H]1CN(C)S(=O)(=O)c1ccccc1,·,–,–
C[C@@H]1CN([C@H](C)CO)C(=O)Cc2cc(NC(=O)Nc3ccc(F)cc3)ccc2O[C@@H]1CN(C)Cc1ccc(C(F)(F)F)cc1,–,–,60
C[C@H](CO)N1C[C@H](C)[C@@H](CN(C)CC2CC2)Oc2c(NC(=O)CCCCCC(=O)Nc3ccccc3N)cccc2C1=O,–,–,72.4
C[C@H]1CN([C@@H](C)CO)C(=O)Cc2cc(NC(=O)C3CCCCC3)ccc2O[C@@H]1CN(C)Cc1ccc(-c2ccccc2)cc1,·,–,60
C[C@H]1CN([C@@H](C)CO)C(=O)c2cccc(NC(=O)c3nc4ccccc4s3)c2O[C@H]1CN(C)S(=O)(=O)c1cn(C)cn1,–,–,–
C[C@H]1CN([C@@H](C)CO)C(=O)Cc2cc(NC(=O)Nc3ccc(C(F)(F)F)cc3)ccc2O[C@H]1CN(C)Cc1ccc(-c2ccccc2)cc1,·,–,–
C[C@@H]1CCCCO[C@@H](CN(C)Cc2ccc(C(=O)Nc3ccccc3N)cc2)[C@@H](C)CN([C@H](C)CO)C(=O)c2cc(NS(=O)(=O)c3cccs3)ccc2O1,·,–,62
C[C@@H]1CN([C@H](C)CO)C(=O)c2cccc(NC(=O)c3ccc(-c4nccs4)cc3)c2O[C@@H]1CN(C)Cc1ccc(C(=O)Nc2ccccc2N)cc1,·,?,81
O=C(N/N=C\c1ccc2ccccc2c1O)c1ccccc1O,·,–,62
C[C@H](CO)N1C[C@H](C)[C@H](CN(C)Cc2ccc(C(F)(F)F)cc2)Oc2c(NC(=O)c3nc4ccccc4s3)cccc2C1=O,–,–,67
Cc1ccc(S(=O)(=O)Nc2ccc3c(c2)CC(=O)N([C@H](C)CO)C[C@H](C)[C@@H](CN(C)Cc2ccc(Oc4ccccc4)cc2)O3)cc1,–,·,·
C[C@H](CO)N1C[C@H](C)[C@@H](CN(C)C(=O)c2ccncc2)OCCCC[C@H](C)Oc2ccc(NC(=O)CCC(F)(F)F)cc2C1=O,–,·,·
SMILES,A1 apoptosis 2,INS-1E rescue,T cruzi intra
C[C@@H]1CN([C@H](C)CO)C(=O)Cc2cc(NC(=O)C3CCCCC3)ccc2O[C@H]1CN(C)Cc1ccc(C(F)(F)F)cc1,·,–,58
Cc1ccc(S(=O)(=O)Nc2ccc3c(c2)CC(=O)N([C@H](C)CO)C[C@H](C)[C@H](CN(C)Cc2ccc4c(c2)OCO4)O3)cc1,–,–,–
C[C@@H]1CN([C@H](C)CO)C(=O)c2cccc(NS(=O)(=O)c3ccc(Cl)cc3)c2O[C@H]1CN(C)Cc1ccc(C(=O)Nc2ccccc2N)cc1,–,–,65
COc1ccc(CN(C)C[C@H]2OCCCC[C@@H](C)Oc3ccc(NS(=O)(=O)c4c(C)noc4C)cc3C(=O)N([C@H](C)CO)C[C@H]2C)cc1,–,·,·
CN1CCN(C(=O)C2=C[C@@H](c3ccc(C(F)(F)F)cc3)C[C@@H](OCc3ccc(CO)cc3)O2)CC1,–,·,·
C[C@H]1CCCCO[C@H](CN(C)C(=O)NC2CCCCC2)[C@@H](C)CN([C@@H](C)CO)C(=O)c2cc(NC(=O)Nc3ccc(C(F)(F)F)cc3)ccc2O1,–,·,·
C[C@@H]1CCCCO[C@@H](CN(C)C(=O)Nc2ccc(C(F)(F)F)cc2)[C@@H](C)CN([C@H](C)CO)C(=O)c2cc(NC(=O)Cc3ccccc3)ccc2O1,·,–,59
C[C@H]1CN([C@@H](C)CO)C(=O)Cc2cc(NC(=O)NC3CCCCC3)ccc2O[C@@H]1CN(C)Cc1ccc(Cl)c(Cl)c1,–,–,65
Cc1noc(C)c1NC(=O)Nc1ccc2c(c1)CC(=O)N([C@H](C)CO)C[C@@H](C)[C@@H](CN(C)C(=O)Nc1ccc(C(F)(F)F)cc1)O2,–,–,–
C[C@@H]1CN([C@@H](C)CO)C(=O)c2cccc(NC(=O)c3nc4ccccc4s3)c2O[C@@H]1CN(C)S(=O)(=O)c1ccc(F)cc1,–,–,–
CNC[C@@H]1Oc2c(NC(=O)Nc3ccc(C(F)(F)F)cc3)cccc2C(=O)N([C@H](C)CO)C[C@@H]1C,–,–,–
C[C@@H]1CCCCO[C@H](CN(C)C(=O)CCC(F)(F)F)[C@@H](C)CN([C@H](C)CO)C(=O)c2cc(NC(=O)c3ccccc3)ccc2O1,·,–,–
